Test results from ChEMBL document CHEMBL1152781, “Design, synthesis, and structure-activity analysis of isoform-selective retinoic acid receptor beta ligands” (J Med Chem, 2009).
Converted amounts (≈) assume the structure as drawn. The source made the active and inactive calls. The rule behind the calls is not given here.

What was measured:
[1] = target: T1, Retinoic acid receptor beta (Homo sapiens) (UniProt P10826); assay: Agonist activity at RARbeta2 expressed in mouse NIH3T3 cells by R-SAT assay relative to Am-580; type: functional, cell-based
T1 sequence (whole entry): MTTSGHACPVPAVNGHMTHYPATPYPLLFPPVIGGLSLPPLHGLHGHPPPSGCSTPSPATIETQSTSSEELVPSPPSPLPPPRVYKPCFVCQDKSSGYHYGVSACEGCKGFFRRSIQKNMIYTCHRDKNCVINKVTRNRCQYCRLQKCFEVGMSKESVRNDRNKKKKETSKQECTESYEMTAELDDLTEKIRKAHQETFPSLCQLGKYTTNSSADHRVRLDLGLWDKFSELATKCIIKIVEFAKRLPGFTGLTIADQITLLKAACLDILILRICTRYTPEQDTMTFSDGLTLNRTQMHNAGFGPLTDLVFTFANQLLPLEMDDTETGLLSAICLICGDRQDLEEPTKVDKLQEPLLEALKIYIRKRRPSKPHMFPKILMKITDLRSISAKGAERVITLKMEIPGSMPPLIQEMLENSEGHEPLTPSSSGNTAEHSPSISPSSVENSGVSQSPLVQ
In short: (§1)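 High-throughput cell-proliferation functional assay (R-SAT). Efficacy is expressed relative to reference agonist AM-580, which is set to 100%. pEC50 and efficacy are means of at least three experiments ± SD. […] Where marked, efficacy is the maximum at concentrations <10 µM.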

[2] = target: T2, Retinoic acid receptor beta (Homo sapiens, UniProt P10826); assay: Agonist activity at RARbeta2 expressed in mouse NIH3T3 cells by R-SAT assay; type: functional, cell-based; conditions: for pEC50: nih3t3
T2 sequence (P10826 whole entry): T1 sequence (whole entry)

[3] = target: T1, Retinoic acid receptor beta (Homo sapiens); assay: Activity at RARbeta1 expressed in mouse NIH3T3 cells by R-SAT assay relative to Am-580; type: cell-based; in short: as §1
[4] = target: T3, Retinoic acid receptor alpha (Homo sapiens, UniProt P10276); assay: Activity at RARalpha expressed in mouse NIH3T3 cells by R-SAT assay; type: cell-based; conditions: for pEC50: nih3t3
T3 sequence (P10276 whole entry): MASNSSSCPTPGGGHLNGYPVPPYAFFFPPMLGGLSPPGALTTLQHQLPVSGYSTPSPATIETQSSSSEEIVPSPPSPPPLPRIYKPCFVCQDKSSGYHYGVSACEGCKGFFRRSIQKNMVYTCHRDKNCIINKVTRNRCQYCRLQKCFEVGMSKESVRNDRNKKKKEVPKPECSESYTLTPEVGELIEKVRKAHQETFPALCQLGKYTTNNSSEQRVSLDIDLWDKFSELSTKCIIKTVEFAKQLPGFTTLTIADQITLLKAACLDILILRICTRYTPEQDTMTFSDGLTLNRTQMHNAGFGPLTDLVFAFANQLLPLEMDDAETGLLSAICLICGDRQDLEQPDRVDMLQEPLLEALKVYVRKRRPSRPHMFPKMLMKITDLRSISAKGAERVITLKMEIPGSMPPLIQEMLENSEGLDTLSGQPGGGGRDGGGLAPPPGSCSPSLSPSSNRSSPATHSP

[5] = target: T4, Retinoic acid receptor gamma (Homo sapiens) (UniProt P13631); assay: Activity at RARgamma expressed in mouse NIH3T3 cells by R-SAT assay relative to Am-580; type: cell-based; in short: as §1
T4 sequence (whole entry): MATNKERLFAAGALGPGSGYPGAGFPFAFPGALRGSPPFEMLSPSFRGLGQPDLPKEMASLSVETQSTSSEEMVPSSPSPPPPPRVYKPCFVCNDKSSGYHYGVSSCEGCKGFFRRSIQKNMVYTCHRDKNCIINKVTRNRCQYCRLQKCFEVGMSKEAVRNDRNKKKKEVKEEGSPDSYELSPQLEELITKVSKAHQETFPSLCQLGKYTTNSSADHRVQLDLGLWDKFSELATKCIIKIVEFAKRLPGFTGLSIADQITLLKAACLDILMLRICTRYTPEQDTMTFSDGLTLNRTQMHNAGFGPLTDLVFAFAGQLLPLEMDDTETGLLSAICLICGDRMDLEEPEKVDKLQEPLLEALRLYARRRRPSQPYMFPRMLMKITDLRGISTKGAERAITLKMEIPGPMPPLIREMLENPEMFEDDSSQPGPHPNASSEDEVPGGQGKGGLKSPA

[6] = target: T5, Retinoic acid receptor gamma (Homo sapiens, UniProt P13631); assay: Activity at RARgamma expressed in mouse NIH3T3 cells by R-SAT assay; type: cell-based; conditions: for pEC50: nih3t3
T5 sequence (P13631 whole entry): T4 sequence (whole entry)

[7] = Aqueous solubility in phosphate buffer at pH 7.4; type: physicochemical
[8] = Lipophilicity, Log P of the compound; type: physicochemical; conditions: octanol/water
In short: (§2)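 Lipophilicity descriptors, cLogD at pH 7.4 and cLogP, are mostly calculated. Values in parentheses are experimentally determined.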

NTERA2 = assay: Induction of neurite outgrowth in human NTERA2 cells; type: functional, cell-based
[9] = target: T2, Retinoic acid receptor beta; assay: Activity at RARbeta1 expressed in mouse NIH3T3 cells by R-SAT assay; type: cell-based
[10] = target: T4, Retinoic acid receptor gamma (Homo sapiens); assay: Activity at RARgamma expressed in mouse NIH3T3 cells at <10 uM by R-SAT assay relative to Am-580; type: cell-based; in short: as §1
[11] = Metabolic stability in human liver microsomes assessed as intrinsic clearance; type: ADME, Microsome
In short: (§3)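 Liver microsomes, rat or human, as stated per line. Read-out is intrinsic clearance in µL/(min·mg) protein. Hepatic extraction was calculated without correcting for the unbound fraction of drug in plasma.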

[12] = Metabolic stability in rat liver microsomes assessed as intrinsic clearance; type: ADME, Microsome; in short: as §3
[13] = Distribution coefficient, log D of the compound; type: physicochemical; conditions: octanol/water; in short: as §2
MCF7 [14] = assay: Inhibition of human MCF7 cell proliferation; type: functional, cell-based
MCF7 [15] = assay: Inhibition of human MCF7 cell proliferation assessed as inhibition of DNA synthesis by [3H]thymidine incorporation assay; type: functional, cell-based
[16] = target: T1, Retinoic acid receptor beta (Homo sapiens); assay: Activation of RARbeta2 expressed in HEK293 cells after 48 hrs by RARE-luciferase reporter gene assay; type: cell-based
NIH3T3 [17] = assay: Selectivity for RARbeta2 expressed in mouse NIH3T3 cells over RARalpha expressed in mouse NIH3T3 cells; type: cell-based
NIH3T3 [18] = assay: Selectivity for RARbeta2 expressed in mouse NIH3T3 cells over RARgamma expressed in mouse NIH3T3 cells; type: cell-based
NIH3T3 [19] = assay: Selectivity for RARbeta2 expressed in mouse NIH3T3 cells over RARbeta1 expressed in mouse NIH3T3 cells; type: cell-based
[20] = target: T1, Retinoic acid receptor beta (Homo sapiens); assay: Activity at RARbeta1 expressed in mouse NIH3T3 cells at <10 uM by R-SAT assay relative to Am-580; type: cell-based; in short: as §1
[21] = target: T6, Retinoic acid receptor alpha (Homo sapiens) (UniProt P10276); assay: Activity at RARalpha expressed in mouse NIH3T3 cells at <10 uM by R-SAT assay relative to Am-580; type: cell-based; in short: as §1
T6 sequence (whole entry): T3 sequence (P10276 whole entry)

[22] = Clearance in rat; type: ADME, organism-based; conditions: in vivo

In the case of CCCCCCCCc1ccc(-c2ccc(C(=O)O)c(C)c2)cc1, the Efficacy [1] is reported as 84% and the EC50 [2] is reported as 631 nM.

With CCCCCCCc1ccc(-c2ccc(C(=O)O)s2)cc1 the Activity [1] was “inactive” and the pEC50 [2] was > 5.

In the case of CCCCCCCOc1ccc(-c2ccc(C(=O)O)cc2)cc1, the Efficacy [1] is reported as 62%, the EC50 [2] is reported as 63.1 nM and the Activity [3] is reported as “inactive”. The pEC50 [4] was > 5, the Activity [5] was “inactive” and the pEC50 [6] was > 5.

In the case of CC1(C)CCC(C)(C)c2cc(C(=O)Nc3ccc(C(=O)O)cc3)ccc21, the Efficacy [5] is reported as 99%.

In the case of CCCCCCNC(=O)COc1ccc(-c2ccc(C(=O)O)cc2)cc1, the Activity [1] is reported as “inactive” and the pEC50 [2] is reported as > 5.

With CCCCCCCCc1ccc(-c2ccc(C(=O)O)cc2)cc1 the solubility [7] was < 1 µg/mL, the logP [8] was 7.9 and the Activity (NTERA2) was “Active”. For the same compound, the Efficacy [3] was 29%, the EC50 [9] was 2000 nM and the EC50 [4] was 2510 nM. It also gave an Efficacy [10] of 31%, a microsomal CLint [11] of 5 µL/min/mg and a microsomal CLint [12] of 5 µL/min/mg. For the same compound, the logD [13] was 4.5, the Activity (MCF7 [14]) was “Dose-dependent effect” and the Activity (MCF7 [15]) was “Active”. The Activity [16] was “Active”, the fold change (FC) (NIH3T3 [17]) was 100 and the fold change (FC) (NIH3T3 [18]) was 100. The fold change (FC) (NIH3T3 [19]) was 100.

CCCCCCCCc1ccc(-c2ccc(C(=O)O)c(F)c2)cc1 showed an Efficacy [1] of 114%, an EC50 [2] of 39.8 nM and an Efficacy [3] of 54%. The EC50 [9] was 398 nM, the EC50 [4] was 2000 nM and the Efficacy [5] was 84%. The EC50 [6] was 158 nM.

For CC(C)CCCCOc1ccc(-c2ccc(C(=O)O)cc2)cc1, the Efficacy [1] was 75%, the Efficacy [20] was 28% and the pEC50 [4] was > 5. It also gave an Efficacy [10] of 31%.

CCCCCCCc1cnc(-c2ccc(C(=O)O)cc2)nc1 gave an Efficacy [1] of 93% and an EC50 [2] of 1000 nM.

CCCCCCCCc1ccc(-c2ccc(C(=O)O)cc2C)cc1 showed an Efficacy [1] of 37% and an EC50 [2] of 100 nM.

For CCCCCCNC(=O)COc1nc(-c2ccc(C(=O)O)cc2)sc1C, the Efficacy [1] was 85%, the EC50 [2] was 39.8 nM and the Efficacy [20] was 42%. The Efficacy [21] was 35%, the Efficacy [5] was 63% and the EC50 [6] was 631 nM.

In the case of CCCCCCCOc1nc(-c2ccc(C(=O)O)cc2)sc1C, the Activity [1] is reported as “inactive” and the pEC50 [2] is reported as > 5.

With CCCCOCCOc1ccc(-c2ccc(C(=O)O)cc2)cc1 the Efficacy [1] was 78%, the EC50 [2] was 63.1 nM and the Activity [3] was “inactive”. For the same compound, the pEC50 [4] was > 5, the Activity [5] was “inactive” and the pEC50 [6] was > 5.

Compound CCCCCCCc1ccc(-c2ccc(C(=O)O)c(F)c2)cc1 has an Efficacy [1] of 50% and an EC50 [2] of 126 nM.

In the case of CCCCCCCc1ccc(-c2ccc(C(=O)O)cc2)cc1, the Efficacy [3] is reported as 230%.

For CCCCCCCCc1ccc(-c2ccc(C(=O)O)s2)cc1, the Activity [1] was “inactive” and the pEC50 [2] was > 5.

In the case of CCOCCOc1nc(-c2ccc(C(=O)O)cc2)sc1C, the Efficacy [1] is reported as 78% and the EC50 [2] is reported as 63.1 nM.

CCCCOCCOc1ccc(-c2ccc(C(=O)O)c(F)c2)cc1 showed a solubility [7] of 20 µg/mL (≈ 60.2 µM), an Efficacy [1] of 108% and an EC50 [2] of 20 nM. For the same compound, the Efficacy [20] was 36%, the EC50 [4] was 1580 nM and the Efficacy [10] was 37%. The microsomal CLint [11] was 8 µL/min/mg.

For CCCCOCCOc1cc(C)c(-c2ccc(C(=O)O)cc2)cc1C, the Efficacy [1] was 41% and the EC50 [2] was 251 nM.

In the case of CCCCCCOc1ccc(-c2ccc(C(=O)O)cc2)cc1, the Efficacy [1] is reported as 72%, the EC50 [2] is reported as 31.6 nM and the Activity [3] is reported as “inactive”.

Work on CCCCOCCOc1nc(-c2ccc(C(=O)O)cc2)sc1C yielded an Efficacy [1] of 99%, an EC50 [2] of 79.4 nM and an Efficacy [3] of 45%. It also gave an EC50 [9] of 1260 nM and an Efficacy [10] of 54%.

CCCCCCCCOc1ccc(-c2ccc(C(=O)O)cc2)cc1 showed an Efficacy [1] of 70%, an EC50 [2] of 100 nM and an Efficacy [3] of 49%. It also gave an EC50 [9] of 1000 nM.

In the case of CCCCCCCCc1ccc(-c2ccc(C(=O)O)cc2F)cc1, the Efficacy [1] is reported as 85% and the EC50 [2] is reported as 100 nM.

For CCCOCCOc1nc(-c2ccc(C(=O)O)cc2)sc1C, the Efficacy [1] was 100% and the EC50 [2] was 126 nM.

In the case of CCCCCCCc1ccc(-c2ccc(C(=O)O)cc2C)cc1, the Activity [1] is reported as “inactive” and the pEC50 [2] is reported as > 5.

CCCCOCCOc1nc(-c2ccc(C(=O)O)c(F)c2)sc1C showed an Efficacy [1] of 106%, an Efficacy [3] of 52% and an EC50 [9] of 398 nM. The EC50 [4] was 631 nM, the Efficacy [5] was 48% and the EC50 [6] was 501 nM. For the same compound, the microsomal CLint [11] was 36 µL/min/mg, the microsomal CLint [12] was 10 µL/min/mg and the clearance [22] was 41 mL/min/kg.
